In ChEMBL document CHEMBL1122744, “2-Chloroethyl (methylsulfonyl)methanesulfonate and related (methylsulfonyl)methanesulfonates. Antineoplastic activity in vivo” (J Med Chem, 1984):

How the values were obtained:
[1] = Ratio of median survival times for non-survivors at dose 100 mg/kg in exp1; assay type: functional; parameters: unit: %
How it was run: (§1)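 Mice were inoculated ip with 10^6 P388 leukemia cells on day 0. Groups of six (occasionally five) were dosed ip qd on days 1–5 with fresh suspensions; 30 mice served as untreated controls. Deaths were recorded daily up to day 60. T/C% compares the median survival of treated non-survivors (<60 days) with the control median. Medians used grouped data when there were no 30-day survivors, otherwise ungrouped data. t = toxic.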

[2] = Ratio of median survival times for non-survivors at dose 50 mg/kg in exp1; assay type: functional; parameters: unit: %; how it was run: as §1
Mus musculus [3] = test: Median survival time of the untreated control groups, in which there are no 30-day survivors at dose 100 mg/kg in exp2; assay type: functional
[4] = Ratio of median survival times for non-survivors at dose 33 mg/kg in exp2; assay type: functional
Mus musculus [5] = test: Change in weight by day 5, obtained by subtracting treated groups of animals minus control groups of animals at dose 50 mg/kg in exp7; assay type: functional
How it was run: (§2)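 Mice were inoculated ip with 10^6 P388 leukemia cells on day 0 and weighed 19–22 g that day. Compound was given ip once daily on days 1–5, within about 5 min of preparing the solution or suspension, to groups of six (occasionally five). Thirty inoculated untreated mice served as controls. The value is the average weight change of treated mice minus that of controls on day 5.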

Mus musculus [6] = test: Change in weight by day 5, obtained by subtracting treated groups of animals minus control groups of animals at dose 22 mg/kg in exp7; assay type: functional; how it was run: as §2
Mus musculus [7] = test: Mortality by day 5 expressed as number of mice died to the total treated at dose 22 mg/kg in exp5; 0/6; assay type: ADME, organism-based; parameters: dose 22 mg/kg; settings: in vivo
[8] = Ratio of median survival times for non-survivors at dose 100 mg/kg in exp8*-toxic; assay type: functional; how it was run: as §1
Mus musculus [9] = test: Median survival time of the treated control groups, in which there are no 30-day survivors at dose 100 mg/kg in exp1; assay type: functional
Mus musculus [10] = test: Mortality by day 5 expressed as number of mice died to the total treated at dose 22 mg/kg in exp7; 0/6; assay type: ADME, organism-based; parameters: dose 22 mg/kg; settings: in vivo
[11] = Ratio of number of 60-day survivors to the total treated mice at dose 50 mg/kg in exp5; 1/6; assay type: functional
Mus musculus [12] = test: Median survival time of the untreated control groups, in which there are no 30-day survivors at dose 200 mg/kg in exp1; assay type: functional
[13] = Ratio of number of 60-day survivors to the total treated mice at dose 50 mg/kg in exp1; 2/6; assay type: functional
Mus musculus [14] = test: Median survival time of the treated control groups, in which there are no 30-day survivors at dose 50 mg/kg in exp5; assay type: functional
Mus musculus [15] = test: Median survival time of the untreated control groups, in which there are no 30-day survivors at dose 50 mg/kg in exp6; assay type: functional
[16] = Ratio of number of 30-day survivors to the total treated mice at dose 50 mg/kg in exp1; 4/6; assay type: functional
Mus musculus [17] = test: Median survival time of the untreated control groups, in which there are no 30-day survivors at dose 22 mg/kg in exp5; assay type: functional
Mus musculus [18] = test: Change in weight by day 5, obtained by subtracting treated groups of animals minus control groups of animals at dose 22 mg/kg in exp6; assay type: functional; how it was run: as §2
[19] = Ratio of median survival times for non-survivors at dose 150 mg/kg in exp2; t= toxic; assay type: ADME, organism-based; parameters: dose 150 mg/kg; settings: in vivo; how it was run: as §1
[20] = Ratio of median survival times for non-survivors at dose 22 mg/kg in exp6; assay type: functional
Mus musculus [21] = test: Mortality by day 5 expressed as number of mice died to the total treated at dose 22 mg/kg in exp3; 0/5; assay type: ADME, organism-based; parameters: dose 22 mg/kg; settings: in vivo
Mus musculus [22] = test: Mortality by day 5 expressed as number of mice died to the total treated at dose 33 mg/kg in exp7; 0/6; assay type: ADME, organism-based; parameters: dose 33 mg/kg; settings: in vivo
Mus musculus [23] = test: Mortality by day 5 expressed as number of mice died to the total treated at dose 200 mg/kg in exp1; 5/6; assay type: ADME, organism-based; parameters: dose 200 mg/kg; settings: in vivo
Mus musculus [24] = test: Median survival time of the untreated control groups, in which there are no 30-day survivors at dose 22 mg/kg in exp6; assay type: functional
Mus musculus [25] = test: Change in weight by day 5, obtained by subtracting treated groups of animals minus control groups of animals at dose 50 mg/kg in exp2.; assay type: functional; how it was run: as §2
Mus musculus [26] = test: Mortality by day 5 expressed as number of mice died to the total treated at dose 100 mg/kg in exp8*-Mortality was 3/6 by day 6; 2/6; assay type: ADME, organism-based; parameters: dose 100 mg/kg; settings: in vivo
[27] = Ratio of median survival times for non-survivors at dose 33 mg/kg in exp5; assay type: functional
Mus musculus [28] = test: Median survival time of the untreated control groups, in which there are no 30-day survivors at dose 33 mg/kg in exp4; assay type: functional
Mus musculus [29] = test: Mortality by day 5 expressed as number of mice died to the total treated at dose 22 mg/kg in exp6; 0/6; assay type: ADME, organism-based; parameters: dose 22 mg/kg; settings: in vivo
Mus musculus [30] = test: Mortality by day 5 expressed as number of mice died to the total treated at dose 75 mg/kg in exp2; 0/5; assay type: ADME, organism-based; parameters: dose 75 mg/kg; settings: in vivo
Mus musculus [31] = test: Median survival time of the treated control groups, in which there are no 30-day survivors at dose 22 mg/kg in exp5; assay type: functional
[32] = Ratio of number of 30-day survivors to the total treated mice at dose 33 mg/kg in exp4; 1/6; assay type: functional
Mus musculus [33] = test: Mortality by day 5 expressed as number of mice died to the total treated at dose 100 mg/kg in exp2; 1/5; assay type: ADME, organism-based; parameters: dose 100 mg/kg; settings: in vivo
Mus musculus [34] = test: Median survival time of the treated control groups, in which there are no 30-day survivors at dose 33 mg/kg in exp5; assay type: functional
[35] = Ratio of median survival times for non-survivors at dose 33 mg/kg in exp6; assay type: functional
[36] = Ratio of number of 30-day survivors to the total treated mice at dose 50 mg/kg in exp5; 3/6; assay type: functional
Mus musculus [37] = test: Mortality by day 5 expressed as number of mice died to the total treated at dose 150 mg/kg in exp2; 5/5; assay type: ADME, organism-based; parameters: dose 150 mg/kg; settings: in vivo
Mus musculus [38] = test: Median survival time of the untreated control groups, in which there are no 30-day survivors at dose 22 mg/kg in exp7; assay type: functional
Mus musculus [39] = test: Change in weight by day 5, obtained by subtracting treated groups of animals minus control groups of animals at dose 33 mg/kg in exp4.; assay type: functional; how it was run: as §2
Mus musculus [40] = test: Median survival time of the treated control groups, in which there are no 30-day survivors at dose 100 mg/kg in exp2; assay type: functional
Mus musculus [41] = test: Median survival time of the untreated control groups, in which there are no 30-day survivors at dose 75 mg/kg in exp2; assay type: functional
Mus musculus [42] = test: Median survival time of the treated control groups, in which there are no 30-day survivors at dose 22 mg/kg in exp6; assay type: functional

`CS(=O)(=O)CS(=O)(=O)OCCCl` gave a Ratio [1] of 151, a Ratio [2] of 281 and a Median survival time (Mus musculus [3]) of 11.2. It also gave a Ratio [4] of 209, a Change in weight (Mus musculus [5]) of -3 and a Change in weight (Mus musculus [6]) of -2.2. It also gave a Mortality (Mus musculus [7]) of 0, a Ratio [8] of 55 and a Median survival time (Mus musculus [9]) of 17. The Mortality (Mus musculus [10]) was 0, the Ratio [11] was 1 and the Median survival time (Mus musculus [12]) was 11.2 days. It also gave a Ratio [13] of 2, a Median survival time (Mus musculus [14]) of 27 and a Median survival time (Mus musculus [15]) of 13. It also gave a Ratio [16] of 4, a Median survival time (Mus musculus [17]) of 12 and a Change in weight (Mus musculus [18]) of -1.4. For the same compound, the Ratio [19] was “Toxic”, the Ratio [20] was 160 and the Mortality (Mus musculus [21]) was 0. The Mortality (Mus musculus [22]) was 0, the Mortality (Mus musculus [23]) was 5 and the Median survival time (Mus musculus [24]) was 13. It also gave a Change in weight (Mus musculus [25]) of -3.4, a Mortality (Mus musculus [26]) of 2 and a Ratio [27] of 214. For the same compound, the Median survival time (Mus musculus [28]) was 10.5, the Mortality (Mus musculus [29]) was 0 and the Mortality (Mus musculus [30]) was 0. The Median survival time (Mus musculus [31]) was 19.4, the Ratio [32] was 1 and the Mortality (Mus musculus [33]) was 1. It also gave a Median survival time (Mus musculus [34]) of 25.7, a Ratio [35] of 179 and a Ratio [36] of 3. It also gave a Mortality (Mus musculus [37]) of 5, a Median survival time (Mus musculus [38]) of 10.7 and a Change in weight (Mus musculus [39]) of -2.6. The Median survival time (Mus musculus [40]) was 22.5, the Median survival time (Mus musculus [41]) was 11.2 and the Median survival time (Mus musculus [42]) was 20.8.
